For experiment [1], the target named is T1, UCHL5 (Homo sapiens, UniProt Q9Y5K5).
T1 sequence (Q9Y5K5 1-329): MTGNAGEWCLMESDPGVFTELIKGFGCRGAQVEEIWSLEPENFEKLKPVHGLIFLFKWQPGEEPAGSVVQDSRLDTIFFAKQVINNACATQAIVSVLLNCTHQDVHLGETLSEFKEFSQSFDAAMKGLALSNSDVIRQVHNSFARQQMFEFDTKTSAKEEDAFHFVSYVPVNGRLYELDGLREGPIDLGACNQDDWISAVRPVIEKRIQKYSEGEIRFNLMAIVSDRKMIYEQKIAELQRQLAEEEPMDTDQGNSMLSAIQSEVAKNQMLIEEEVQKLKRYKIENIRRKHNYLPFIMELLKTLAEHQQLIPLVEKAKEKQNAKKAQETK
Description: in vitro DUB assay with purified UCHL5 and Ub-rhodamine 110. The experiment is classed as biochemical.

The target of experiment [2] is T1, UCHL5. The experiment is classed as biochemical. The note with it: MDA-MB-231 lysate pre-incubated 30 min, Ub-VS 1 μM. The method in brief: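 Lysate (20 μg protein) was pre-incubated with test compound at RT, then Ub-VS was added for 11 min at RT. After SDS quench and 12% SDS-PAGE, blots were probed for UCHL5 band shift and β-actin. Two independent experiments were run.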

As to `Nc1ccc(-c2cn(Cc3cc(C(=O)O)cc(-c4cccc(C(=O)O)c4)c3)nn2)cc1` [TAB2], at UCHL5 [1] (TAB2 vs TAB1), the “improved potency versus TAB1” value was “ca. 2.5 fold”. For the same compound, at UCHL5 [2], the “concentrations inhibiting UCHL5/Ub-VS conjugation” value was in the range of 25 to 50 µM.
In the case of `CC(C(=O)O)c1ccc(C(=O)c2cccc(-c3ccccc3C(=O)O)c2)s1` (stereo not drawn) [TAA1], on UCHL5 [1] (TAA1 vs TA), the “improvement of IC50 compared to TA” value was “ca. 33 fold”.

Source of the values: publication PMC7880549 (Bioorganic & medicinal chemistry, 2020).
